In ChEMBL document CHEMBL1131879, “Inhibition of macrophage migration inhibitory factor (MIF) tautomerase activity by dopachrome analogs” (Bioorg Med Chem Lett, 1999):

How the values were obtained:
[1] = target: T1, Macrophage migration inhibitory factor (Homo sapiens) (UniProt P14174); test: Inhibitory activity against macrophage migration inhibitory factor tautomerase (MIF) at a concentration of 0.25 mM
T1 sequence (whole entry): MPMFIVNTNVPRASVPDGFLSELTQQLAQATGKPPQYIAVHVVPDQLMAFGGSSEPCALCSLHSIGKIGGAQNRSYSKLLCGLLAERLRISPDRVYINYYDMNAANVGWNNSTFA
Method in brief: (§1)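 Recombinant human MIF expressed in E. coli. The substrate is L-dopachrome methyl ester, generated by oxidizing 10 mM precursor stocks in 10 mM sodium phosphate, pH 6.0, with sodium periodate for 10 min, then quenching with methionine. Final substrate is 0.5 mM, with test compound at the stated concentration. The reaction starts on adding MIF from a 20 mg/mL stock. Percent inhibition is taken from the absorbance decrease at 475 nm over 1 min.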

[2] = target: T1, Macrophage migration inhibitory factor (Homo sapiens); test: Inhibitory activity against macrophage migration inhibitory factor tautomerase (MIF) at a concentration of 0.5 mM; method in brief: as §1
[3] = target: T1, Macrophage migration inhibitory factor (Homo sapiens); test: Inhibitory activity against macrophage migration inhibitory factor tautomerase (MIF) at a concentration of 0.06 mM; method in brief: as §1
[4] = target: T1, Macrophage migration inhibitory factor (Homo sapiens); test: Inhibitory activity against macrophage migration inhibitory factor tautomerase (MIF) at a concentration of 0.125 mM; method in brief: as §1
[5] = target: T1, Macrophage migration inhibitory factor (Homo sapiens); test: Inhibitory activity against macrophage migration inhibitory factor tautomerase (MIF) at a concentration of 0.02 mM; method in brief: as §1

Row | Compound | inhibition [1] | inhibition [2] | inhibition [3] | inhibition [4] | inhibition [5]
1 | CC1N=C2C=C(O)C(=O)C=C2C1O (stereo not drawn) | 88% | 92% | 22% | 54% | –
2 | COC(=O)[C@]1(C)CC2=CC(=O)C(O)=CC2=N1 | – | 45% | – | – | –
3 | COC(=O)C1(C)CC2=CC(=O)C(O)=CC2=N1 (racemic) | – | 34% | – | – | –
4 | C[C@@]1(C(=O)O)CC2=CC(=O)C(O)=CC2=N1 | – | 29% | – | – | –
5 | CCCC(C(N)=O)C1=CC(O)C(O)=CC1 (stereo not drawn) | – | 0% | – | – | –
6 | CC1(C(=O)O)CC2=CC(=O)C(O)=CC2=N1 (racemic) | – | 35% | – | – | –
7 | C[N+]1=C2C=C(O)C(=O)C=C2C(O)C1 (stereo not drawn) | 79% | 98% | – | 54% | 21%
8 | O=C1C=C2C(=NC(C(=O)O)C2O)C=C1O (stereo not drawn) | 98% | 100% | 9% | 41% | –
9 | CCOC(=O)/C=C/C1=CC(O)C(O)=CC1 (stereo not drawn) | – | 0% | – | – | –
